Assay outcomes as filed in PubChem.
MrgX1 antag = human MrgX1 receptor antagonism, primary screen. Q96LB2. MRGX1-HEK293 calcium flux, Fluo-4, BAM8-22 antagonism; hits give low values. B-score at 10 µM. actives 1.3% (n = 310,000). AID 588676;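 active = calcium-response B-score plate-corrected more than 3 library SD below zero, starting fluorescence within 5 deviations, no agonist response on first addition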;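 also: peak minus trough fluorescence over baseline after final BAM8-22 challenge near maximal dose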
Target sequence (Q96LB2 whole entry, looked up): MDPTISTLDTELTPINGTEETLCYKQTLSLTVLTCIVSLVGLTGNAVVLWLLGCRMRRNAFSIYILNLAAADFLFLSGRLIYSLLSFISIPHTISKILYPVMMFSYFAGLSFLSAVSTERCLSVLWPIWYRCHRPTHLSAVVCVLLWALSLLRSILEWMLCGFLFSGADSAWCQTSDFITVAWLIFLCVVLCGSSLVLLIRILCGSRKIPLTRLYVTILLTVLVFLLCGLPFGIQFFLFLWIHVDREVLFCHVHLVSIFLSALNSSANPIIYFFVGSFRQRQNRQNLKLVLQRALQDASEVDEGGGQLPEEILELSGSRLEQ
MrgX1 allo act = allosterically activates human MrgX1 receptor signaling; actives 0.63% (n = 310,000); B-score at 10 µM; Q96LB2; MrgX1-HEK293, Fluo-4 calcium flux, FDSS; hits give high values;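 active = plate-corrected calcium response at least 3 library SD above typical, normal starting fluorescence, not activating the receptor alone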;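 also: compound read alongside a low EC10 to EC30 dose of BAM8-22 agonist; peak minus trough fluorescence over baseline measured at the second addition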
MrgX1 ag = human MrgX1 receptor agonism, primary screen; Q96LB2; MrgX1-HEK293 cells, Fluo-4 calcium fluorescence, agonist mode; hits give high values; B-score at 10 µM; actives 0.44% (n = 310,000);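 active = calcium response B-score plate-corrected fluorescence ratio at least 3 library SD, with starting fluorescence B-score inside 5 SD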
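System – MrgX1-expressing HEK293 cells · Incubation – cells plated overnight, dye loaded 0.5 h 37 °C, 0.5 h room temperature · Technique – kinetic Fluo-4 NW fluorescence of intracellular calcium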
RGS4 act = RGS4 potentiation or activation; actives 0.92% (n = 310,000); HEK293 M3R/inducible RGS4, carbachol calcium flux Fluo4; hits give low values; AID 463111; B-score at 10 µM;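 active = B-score of the integrated calcium signal more than 4 SD below the library mean, with starting fluorescence not abnormally high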;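 also: negative B-score means reduced calcium response which marks RGS4 activation or potentiation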
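Reagent: ECmax carbachol challenge; Test system: M3R-expressing HEK293 line, RGS4 induced by doxycycline; Schedule: overnight RGS4 induction, 30 min dye load 37 °C, 20 min compound RT; Detection: calcium dye Fluo4 fluorescence; Read-out: Agonist-evoked peak-minus-minimum fluorescence over baseline, integrated ratio, B score.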
RGS4 block = inhibitors of human RGS4. P49798. HEK293 M3R/RGS4 inducible, Fluo-4 calcium flux; hits give high values; triggered by carbachol at its EC20. B-score at 10 µM. actives 0.45% (n = 310,000);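 active = B-score, a plate-corrected calcium signal, over three deviations above library mean, with baseline fluorescence within five deviations of library mean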;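 also: RGS4 expression induced by doxycycline in cells with stable M3 receptor; B-score is computed from the integrated fluorescence ratio over baseline after carbachol; higher B-score means a larger calcium signal and so more RGS4 inhibition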
Target sequence (P49798 whole entry, looked up): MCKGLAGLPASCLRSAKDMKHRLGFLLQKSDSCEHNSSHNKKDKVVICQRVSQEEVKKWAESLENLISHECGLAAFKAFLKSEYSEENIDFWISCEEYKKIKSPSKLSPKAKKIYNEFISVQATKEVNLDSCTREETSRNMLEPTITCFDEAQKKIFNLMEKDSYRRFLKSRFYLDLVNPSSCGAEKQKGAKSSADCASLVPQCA
MrgX1 PAM conf = human MrgX1 positive allosteric modulation, re-confirmation | shares compounds with MrgX1 allo act | activation (ratio percentage), % at 10 µM | actives 13% (n = 1,200) | MrgX1-HEK293, Fluo-4 calcium fluorescence, FDSS | AID 602413;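 active = ratio at least 3 SD above the weak peptide control, stable starting fluorescence, no direct agonism earlier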;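 also: compound followed by low BAM8-22 agonist challenge near EC20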
HEK293 Ca flux = MrgX1 antagonist counter-screen hit in parental HEK293 cells; shares compounds with MrgX1 antag; Fluo-4 calcium fluorescence, FDSS; fluorescence ratio F(max-min)/F0 at 10 µM; actives 2% (n = 4,000);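 active = duplicate-averaged calcium fluorescence ratio at least three times the standard deviation of buffer wells, a nonspecific response in parental cells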
HEK293 Ca counter = activity in parental HEK293 cells without MrgX1; shares compounds with MrgX1 antag; parental HEK293 calcium flux, Fluo-4 fluorescence ratio; hits give high values; fluorescence ratio F(max-min)/F0 at 10 µM; actives 0.4% (n = 4,000); AID 624114;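 active = calcium fluorescence ratio, averaged over duplicates, at least 3 SD of the buffer-well ratio, meaning a nonspecific response in receptor-free cells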;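 also: untransfected parental HEK293 lacking MrgX1 used as counterscreen for MrgX1 allosteric activators; fluorescence change taken during the second addition on a kinetic imager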
HEK293 Ca cntr2 = activity in parental HEK293 cells lacking MrgX1 receptor | AID 624115 | actives 8.7% (n = 4,000) | Fluo-4 calcium fluorescence (FDSS); hits give high values | fluorescence ratio F(max-min)/F0 at 10 µM | shares compounds with MrgX1 antag;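 active = calcium fluorescence ratio at least three times the spread of buffer wells, meaning a non-specific response in parental cells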
The depositor's hits bear a star; i = inactive; / = not tested or not shown. The list is not random: actives were taken first. Their share in the collection is about 3.5%.

SMILES	MrgX1 antag	MrgX1 allo act	MrgX1 ag	RGS4 act	RGS4 block	MrgX1 PAM conf	HEK293 Ca flux	HEK293 Ca counter	HEK293 Ca cntr2
COCc1nc2c([nH]1)c(=O)n(C)c(=O)n2CC(C)C	i	i	i	/	/	/	/	/	/
O=c1c2ccccc2nc2c3ccccc3c3nncn3n12	/	/	/	i	i	/	/	/	/
Cc1cccc(C)c1NC(=O)CN(C)C(=O)c1cccc(S(=O)(=O)N2CCN(c3ccc(F)cc3)CC2)c1	i	9*	i	i	i	i	i	i	i
CC(=O)Nc1cccc(-c2nc3ccccc3[nH]2)c1	i	i	i	i	i	/	/	/	/
Cc1ccc(S(=O)(=O)N2CCOCC2)cc1NC(=O)COC(=O)c1cc(=O)[nH]c2ccccc12	i	9.8*	i	i	i	i	i	i	i
CC12CCC(=O)N1C(C(=O)OCc1c(Cl)cccc1Cl)CS2 (stereo not given)	i	6.5*	i	i	i	i	i	i	i
Cc1ccc(Nc2nc3ccccc3s2)c(C)c1	i	7*	i	i	i	i	i	i	i
COCCOc1cc(NC(=O)CS(=O)(=O)CC(=O)N(C)C)c(Cl)cc1Cl	i	i	i	i	i	/	/	/	/
Cc1ccccc1S(=O)(=O)Cc1ccc(C(=O)NC(C)c2ccc3c(c2)OCCO3)o1 (stereo not given)	i	i	i	i	i	/	/	/	/
Cc1ccc(NC(=O)CSc2nnc(C3CC3)n2N)cc1S(=O)(=O)N1CCOCC1	i	7.9*	i	i	i	i	i	i	i
Cc1ccc(/C=C2\SC(N3CCCC3)=NC2=O)cc1	i	i	i	i	i	/	/	/	/
CCS(=O)(=O)N1CCC2(CC1)OCCN2S(=O)(=O)c1ccc(OC)cc1	/	/	/	i	i	/	/	/	/
CC(C)c1ccc(NC(=S)Nc2ccc3[nH]c(=O)[nH]c3c2)cc1	i	15*	i	i	i	i	i	i	i
OCCn1c(-c2ccc(F)cc2)csc1=Nc1ccccc1	i	13*	i	i	i	i	i	i	i
CS(=O)(=O)c1ccc2nc(NC(=O)c3ccco3)sc2c1	i	9*	i	i	i	i	i	i	i
CN(C(=O)c1ccccc1C(=O)OCC(=O)c1ccc(Br)cc1)c1ccccc1	i	i	i	i	i	/	/	/	/
O=C(COC(=O)c1ccc(S(=O)(=O)NCc2ccco2)cc1)Nc1ccc(Cl)cn1	i	8.1*	i	i	i	i	i	i	i
COc1ccc(/C(O)=C2/C(=O)C(=O)N(c3ccccn3)C2c2ccc(OC)c(OC)c2)cc1 (stereo not given)	i	i	i	i	i	/	/	/	/
O=C(N1CCCCC1)N1CCN(C(c2ccccc2)c2ccccc2)CC1	i	6.9*	i	i	i	i	i	i	i
C[C@H]1O[C@H](O[C@H]2[C@H](O[C@@H]3CC[C@@]4(C)C(CC[C@]5(C)C4CC=C4[C@@H]6CC(C)(C)CC[C@]6(C(=O)O[C@@H]6O[C@H](CO)[C@@H](O)[C@H](O)[C@H]6O)CC[C@]45C)C3(C)C)O[C@H](C(=O)O)[C@@H](O)[C@@H]2O)[C@@H](O)[C@@H](O)[C@@H]1O (stereo not given in full)	i	i	i	/	/	/	/	/	/
O=C1CC(c2ccc3c(c2)OCO3)Sc2nc3ccccc3n21 (stereo not given)	i	7.5*	i	i	i	i	i	i	i
CCN(CCCc1ccccc1)CCCc1ccccc1	i	i	i	i	i	/	/	/	/
CC1Sc2ccc(S(=O)(=O)CCC(=O)Nc3ccc(C(C)C)cc3)cc2NC1=O (stereo not given)	i	i	i	i	i	/	/	/	/
FC(F)Sc1ccc(NC(=S)NC(c2ccccc2)c2ccccc2)cc1	i	i	i	i	i	/	/	/	/
C=CCC1(CC=C)CCCN1C(=O)C1CCC(=O)N(CCc2ccccc2)C1 (stereo not given)	i	i	i	i	i	/	/	/	/
SMILES	MrgX1 antag	MrgX1 allo act	MrgX1 ag	RGS4 act	RGS4 block	MrgX1 PAM conf	HEK293 Ca flux	HEK293 Ca counter	HEK293 Ca cntr2
O=C(CN1CCCCC1)Nc1cccc(Cl)c1	i	i	i	i	i	/	/	/	/
O=C(CSc1nc2ccccc2c(=O)n1CC1CCCO1)NCC1CCCO1 (stereo not given)	i	8.2*	i	i	i	i	i	i	i
Cc1cccc(N2CCN(C(=O)CCCn3c(=O)c4cccn4c4cccnc43)CC2)c1C	i	i	i	i	i	/	/	/	/
Cc1cccc(C)c1OCc1cc(C(=O)N(C)Cc2nc3ccccc3[nH]2)no1	i	i	i	i	i	/	/	/	/
COc1nc(NC(=O)c2ccc(F)cc2)nc(OC)c1-c1ccccc1	i	8.2*	i	i	i	i	i	i	i
CCc1ccc2c(c1)[C@H]1OCC[C@H]1[C@@H](c1cccs1)N2	i	9.5*	i	i	i	i	i	i	i
CCOc1ccccc1NC(=O)c1ccccc1NS(C)(=O)=O	i	23*	i	i	i	79%*	i	i	i
CCOC(=O)Cc1csc(NC(=O)c2ccc(Br)o2)n1	i	16*	i	i	i	i	i	i	i
C=C(C)Cn1c(-c2ccc(OC)cc2)nc2ccccc21	i	7*	i	i	i	i	i	i	i
Cc1cc(NC(=O)CSc2nnc(-c3c[nH]c4ccccc34)n2C)no1	i	i	i	i	i	/	/	/	/
N#Cc1c2ccc(OCC(=O)NCc3ccco3)cc2n2ccccc12	i	i	i	i	i	/	/	/	/
Cc1ccn2c(NC3CCCC3)c(-c3ccncc3)nc2c1	i	7.3*	i	i	i	14%*	i	i	i
CN(C)CCN(Cc1ccccc1)S(=O)(=O)c1ccc(-c2ccc(=O)[nH]n2)s1	i	6.6*	i	i	i	i	i	i	i
CCOCCCNC(=O)CN1CCN(Cc2ccc(Cl)cc2)C1=O	i	i	i	i	i	/	/	/	/
CNC(=S)N/N=C/c1c(C)nn(-c2ccccc2)c1Cl	i	i	i	i	i	/	/	/	/
CC(C)CNc1ncnc2c1cnn2Cc1ccccc1Cl	i	10*	i	i	i	i	i	i	i
Cc1ccn2cc(-c3ccc(Br)cc3)nc2c1	i	15*	i	i	i	i	i	i	i
